Experimental data: ChEMBL document CHEMBL4152188, “Design, synthesis and biological evaluation of C(4) substituted monobactams as antibacterial agents against multidrug-resistant Gram-negative bacteria” (Eur J Med Chem, 2018)
Converted amounts (≈) assume the structure as drawn.

Tests used:
Escherichia coli [1] = experiment: Antibacterial activity against extended-spectrum beta-lactamase producing Escherichia coli isolate 212648 after 18 hrs by CLSI broth microdilution method; type: functional; details: isolate 212648, 18 h
Escherichia coli [2] = experiment: Selectivity index, ratio of MIC for against extended-spectrum beta-lactamase producing Escherichia coli isolate 208687 to MIC for extended-spectrum beta-lactamase producing Escherichia coli isolate 208687 in presence of BPL; type: functional
[3] = Intrinsic clearance in human liver microsomes assessed per g protein at 0.1 uM pre-incubated with compound followed by NADPH addition and measured after 60 mins by LC-MS/MS analysis; type: ADME, microsome; details: 1 h
Method in brief: (§1)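 Liver microsomes, 0.33 mg/mL microsomal protein, with an NADP+-regenerating system. Test article at 0.1 µM, incubated at 37°C. Samples were taken at 0, 7, 17, 30 and 60 min, and parent compound was measured by MS. Half-life, intrinsic clearance (ml/min/g protein) and MF (%) are derived from parent loss.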

[4] = Intrinsic clearance in mouse liver microsomes assessed per g protein at 0.1 uM pre-incubated with compound followed by NADPH addition and measured after 60 mins by LC-MS/MS analysis; type: ADME, microsome; details: 1 h; method in brief: as §1
[5] = Metabolic bioavailability in human liver microsomes at 0.1 uM pre-incubated with compound followed by NADPH addition and measured after 60 mins by LC-MS/MS analysis; type: ADME, microsome
Escherichia coli [6] = experiment: Antibacterial activity against Escherichia coli isolate 210737 after 18 hrs by CLSI broth microdilution method; type: functional; details: isolate 210737, 18 h
Escherichia coli [7] = experiment: Antibacterial activity against extended-spectrum beta-lactamase producing Escherichia coli isolate 208687 after 18 hrs by CLSI broth microdilution method; type: functional; details: isolate 208687, 18 h
Escherichia coli [8] = experiment: Antibacterial activity against extended-spectrum beta-lactamase producing Escherichia coli isolate 208687 after 18 hrs in presence of BPL by CLSI broth microdilution method; type: functional; details: isolate 208687, 18 h
Method in brief: (§2)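 CLSI broth microdilution against clinical isolates (ESBL E. coli, KPC-2 MDR K. pneumoniae, IMP-4 MDR P. aeruginosa; five per species). Iron limitation: Mueller-Hinton broth supplemented with 16 mg/liter 2,2'-bipyridyl to complex iron and induce iron uptake systems. Read-out: MIC.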

Escherichia coli [9] = experiment: Antibacterial activity against Escherichia coli isolate 210737 after 18 hrs in presence of BPL by CLSI broth microdilution method; type: functional; details: isolate 210737, 18 h; method in brief: as §2
Escherichia coli [10] = experiment: Selectivity index, ratio of MIC for against Escherichia coli isolate 210737 to MIC for Escherichia coli isolate 210737 in presence of BPL; type: functional
Escherichia coli [11] = experiment: Antibacterial activity against extended-spectrum beta-lactamase producing Escherichia coli isolate 212648 after 18 hrs in presence of BPL by CLSI broth microdilution method; type: functional; details: isolate 212648, 18 h; method in brief: as §2
Escherichia coli [12] = experiment: Selectivity index, ratio of MIC for against extended-spectrum beta-lactamase producing Escherichia coli isolate 212648 to MIC for extended-spectrum beta-lactamase producing Escherichia coli isolate 212648 in presence of BPL; type: functional
Escherichia coli [13] = experiment: Antibacterial activity against extended-spectrum beta-lactamase producing Escherichia coli isolate 209285 after 18 hrs in presence of BPL by CLSI broth microdilution method; type: functional; details: isolate 209285, 18 h; method in brief: as §2
Escherichia coli [14] = experiment: Selectivity index, ratio of MIC for against extended-spectrum beta-lactamase producing Escherichia coli isolate 209285 to MIC for extended-spectrum beta-lactamase producing Escherichia coli isolate 209285 in presence of BPL; type: functional
Klebsiella pneumoniae [15] = experiment: Antibacterial activity against KPC-2 producing Klebsiella pneumoniae isolate 212423 after 18 hrs by CLSI broth microdilution method; type: functional; details: isolate 212423, 18 h
Klebsiella pneumoniae [16] = experiment: Antibacterial activity against KPC-2 producing Klebsiella pneumoniae isolate 209632 after 18 hrs by CLSI broth microdilution method; type: functional; details: isolate 209632, 18 h
Klebsiella pneumoniae [17] = experiment: Antibacterial activity against KPC-2 producing Klebsiella pneumoniae isolate 209632 after 18 hrs in presence of BPL by CLSI broth microdilution method; type: functional; details: isolate 209632, 18 h; method in brief: as §2
Klebsiella pneumoniae [18] = experiment: Selectivity index, ratio of MIC for against KPC-2 producing Klebsiella pneumoniae isolate 209632 to MIC for against KPC-2 producing Klebsiella pneumoniae isolate 209632 in presence of BPL; type: functional
Klebsiella pneumoniae [19] = experiment: Antibacterial activity against KPC-2 producing Klebsiella pneumoniae isolate 209735 after 18 hrs by CLSI broth microdilution method; type: functional; details: isolate 209735, 18 h
Klebsiella pneumoniae [20] = experiment: Selectivity index, ratio of MIC for against KPC-2 producing Klebsiella pneumoniae isolate 209735 to MIC for against KPC-2 producing Klebsiella pneumoniae isolate 209735 in presence of BPL; type: functional
Klebsiella pneumoniae [21] = experiment: Antibacterial activity against KPC-2 producing Klebsiella pneumoniae isolate 212229 after 18 hrs in presence of BPL by CLSI broth microdilution method; type: functional; details: isolate 212229, 18 h; method in brief: as §2
Klebsiella pneumoniae [22] = experiment: Selectivity index, ratio of MIC for against KPC-2 producing Klebsiella pneumoniae isolate 212229 to MIC for against KPC-2 producing Klebsiella pneumoniae isolate 212229 in presence of BPL; type: functional
Pseudomonas aeruginosa [23] = experiment: Antibacterial activity against IMP-4 producing Pseudomonas aeruginosa isolate 212886 after 18 hrs by CLSI broth microdilution method; type: functional; details: isolate 212886, 18 h
Pseudomonas aeruginosa [24] = experiment: Selectivity index, ratio of MIC for against IMP-4 producing Pseudomonas aeruginosa isolate 212886 to MIC for against IMP-4 producing Pseudomonas aeruginosa isolate 212886 in presence of BPL; type: functional
Pseudomonas aeruginosa [25] = experiment: Antibacterial activity against IMP-4 producing Pseudomonas aeruginosa isolate 209471 after 18 hrs in presence of BPL by CLSI broth microdilution method; type: functional; details: isolate 209471, 18 h; method in brief: as §2
Pseudomonas aeruginosa [26] = experiment: Antibacterial activity against IMP-4 producing Pseudomonas aeruginosa isolate 208247 after 18 hrs in presence of BPL by CLSI broth microdilution method; type: functional; details: isolate 208247, 18 h; method in brief: as §2
Pseudomonas aeruginosa [27] = experiment: Selectivity index, ratio of MIC for against IMP-4 producing Pseudomonas aeruginosa isolate 208247 to MIC for against IMP-4 producing Pseudomonas aeruginosa isolate 208247 in presence of BPL; type: functional
Pseudomonas aeruginosa [28] = experiment: Antibacterial activity against IMP-4 producing Pseudomonas aeruginosa isolate 209321 after 18 hrs by CLSI broth microdilution method; type: functional; details: isolate 209321, 18 h
Pseudomonas aeruginosa [29] = experiment: Antibacterial activity against IMP-4 producing Pseudomonas aeruginosa isolate 209321 after 18 hrs in presence of BPL by CLSI broth microdilution method; type: functional; details: isolate 209321, 18 h; method in brief: as §2
Pseudomonas aeruginosa [30] = experiment: Selectivity index, ratio of MIC for against IMP-4 producing Pseudomonas aeruginosa isolate 209321 to MIC for against IMP-4 producing Pseudomonas aeruginosa isolate 209321 in presence of BPL; type: functional
Pseudomonas aeruginosa [31] = experiment: Antibacterial activity against IMP-4 producing Pseudomonas aeruginosa isolate 207272 after 18 hrs by CLSI broth microdilution method; type: functional; details: isolate 207272, 18 h
Pseudomonas aeruginosa [32] = experiment: Antibacterial activity against IMP-4 producing Pseudomonas aeruginosa isolate 207272 after 18 hrs in presence of BPL by CLSI broth microdilution method; type: functional; details: isolate 207272, 18 h; method in brief: as §2
Pseudomonas aeruginosa [33] = experiment: Selectivity index, ratio of MIC for against IMP-4 producing Pseudomonas aeruginosa isolate 207272 to MIC for against IMP-4 producing Pseudomonas aeruginosa isolate 207272 in presence of BPL; type: functional

SMILES	MIC (Escherichia coli [1])	Selectivity Index (Escherichia coli [2])	CLint [3]	CLint [4]	Fh at 1 h, 0.1 µM [5]	MIC (Escherichia coli [6])	MIC (Escherichia coli [7])	MIC (Escherichia coli [8])	MIC (Escherichia coli [9])	Selectivity Index (Escherichia coli [10])	MIC (Escherichia coli [11])	Selectivity Index (Escherichia coli [12])	MIC (Escherichia coli [13])	Selectivity Index (Escherichia coli [14])	MIC (Klebsiella pneumoniae [15])	MIC (Klebsiella pneumoniae [16])	MIC (Klebsiella pneumoniae [17])	Selectivity Index (Klebsiella pneumoniae [18])	MIC (Klebsiella pneumoniae [19])	Selectivity Index (Klebsiella pneumoniae [20])	further results
CC(C)C(O/N=C(\C(=O)N[C@@H]1C(=O)N(S(=O)(=O)O)[C@@H]1Cn1cc(COCc2cc(=O)c(O)cn2O)nn1)c1csc(N)n1)c1cc(=O)c(O)cn1O (some centres not stated)	16 µg/mL (≈ 20.9 µM)	16	26.2 mL/min/g	27.1 mL/min/g	42.8%	16 µg/mL (≈ 20.9 µM)	16 µg/mL (≈ 20.9 µM)	1 µg/mL	8 µg/mL	2	8 µg/mL	2	8 µg/mL	2	2 µg/mL (≈ 2.61 µM)	2 µg/mL (≈ 2.61 µM)	0.25 µg/mL	8	2 µg/mL (≈ 2.61 µM)	8	MIC (Klebsiella pneumoniae [21]): 0.25 µg/mL; Selectivity Index (Klebsiella pneumoniae [22]): 8; MIC (Pseudomonas aeruginosa [23]): 4 µg/mL (≈ 5.22 µM); Selectivity Index (Pseudomonas aeruginosa [24]): 4; MIC (Pseudomonas aeruginosa [25]): 2 µg/mL; MIC (Pseudomonas aeruginosa [26]): 4 µg/mL; Selectivity Index (Pseudomonas aeruginosa [27]): 1; MIC (Pseudomonas aeruginosa [28]): 8 µg/mL (≈ 10.4 µM); MIC (Pseudomonas aeruginosa [29]): 4 µg/mL; Selectivity Index (Pseudomonas aeruginosa [30]): 2; MIC (Pseudomonas aeruginosa [31]): 16 µg/mL (≈ 20.9 µM); MIC (Pseudomonas aeruginosa [32]): 2 µg/mL; Selectivity Index (Pseudomonas aeruginosa [33]): 8
CC(C)C(O/N=C(\C(=O)N[C@@H]1C(=O)N(S(=O)(=O)O)[C@@H]1CCl)c1csc(N)n1)c1cc(=O)c(O)cn1O (some centres not stated)	1 µg/mL (≈ 1.77 µM)	2	11.1 mL/min/g	29 mL/min/g	63.9%	1 µg/mL (≈ 1.77 µM)	0.5 µg/mL (≈ 0.885 µM)	0.25 µg/mL	0.25 µg/mL	4	0.25 µg/mL	4	0.5 µg/mL	1	0.5 µg/mL (≈ 0.885 µM)	4 µg/mL (≈ 7.08 µM)	4 µg/mL	1	32 µg/mL (≈ 56.6 µM)	4	MIC (Klebsiella pneumoniae [21]): 0.25 µg/mL; Selectivity Index (Klebsiella pneumoniae [22]): 2; MIC (Pseudomonas aeruginosa [23]): 8 µg/mL (≈ 14.2 µM); Selectivity Index (Pseudomonas aeruginosa [24]): 1; MIC (Pseudomonas aeruginosa [25]): 4 µg/mL; MIC (Pseudomonas aeruginosa [26]): 8 µg/mL; Selectivity Index (Pseudomonas aeruginosa [27]): 1; MIC (Pseudomonas aeruginosa [28]): 8 µg/mL (≈ 14.2 µM); MIC (Pseudomonas aeruginosa [29]): 8 µg/mL; Selectivity Index (Pseudomonas aeruginosa [30]): 1; MIC (Pseudomonas aeruginosa [31]): 8 µg/mL (≈ 14.2 µM); MIC (Pseudomonas aeruginosa [32]): 4 µg/mL; Selectivity Index (Pseudomonas aeruginosa [33]): 2
CC(C)C(O/N=C(\C(=O)N[C@@H]1C(=O)N(S(=O)(=O)O)C12CCCC2)c1csc(N)n1)c1cc(=O)c(O)cn1O (some centres not stated)	1 µg/mL (≈ 1.75 µM)	2	7.76 mL/min/g	5.59 mL/min/g	71.6%	0.5 µg/mL (≈ 0.876 µM)	0.5 µg/mL (≈ 0.876 µM)	0.25 µg/mL	0.06 µg/mL	8	0.5 µg/mL	2	0.5 µg/mL	1	2 µg/mL (≈ 3.51 µM)	2 µg/mL (≈ 3.51 µM)	0.25 µg/mL	8	2 µg/mL (≈ 3.51 µM)	8	MIC (Klebsiella pneumoniae [21]): 0.125 µg/mL; Selectivity Index (Klebsiella pneumoniae [22]): 8; MIC (Pseudomonas aeruginosa [23]): 16 µg/mL (≈ 28 µM); Selectivity Index (Pseudomonas aeruginosa [24]): 2; MIC (Pseudomonas aeruginosa [25]): 16 µg/mL; MIC (Pseudomonas aeruginosa [26]): 8 µg/mL; Selectivity Index (Pseudomonas aeruginosa [27]): 2; MIC (Pseudomonas aeruginosa [28]): 8 µg/mL (≈ 14 µM); MIC (Pseudomonas aeruginosa [29]): 8 µg/mL; Selectivity Index (Pseudomonas aeruginosa [30]): 1; MIC (Pseudomonas aeruginosa [31]): 16 µg/mL (≈ 28 µM); MIC (Pseudomonas aeruginosa [32]): 8 µg/mL; Selectivity Index (Pseudomonas aeruginosa [33]): 2
CC(C)C(O/N=C(\C(=O)N[C@@H]1C(=O)N(S(=O)(=O)O)[C@@H]1COC(N)=O)c1csc(N)n1)c1cc(=O)c(O)cn1O (some centres not stated)	1 µg/mL (≈ 1.7 µM)	2	11.9 mL/min/g	3.41 mL/min/g	62.2%	0.25 µg/mL (≈ 0.424 µM)	0.5 µg/mL (≈ 0.848 µM)	0.25 µg/mL	0.25 µg/mL	1	0.25 µg/mL	4	0.125 µg/mL	4	1 µg/mL (≈ 1.7 µM)	8 µg/mL (≈ 13.6 µM)	2 µg/mL	4	32 µg/mL (≈ 54.3 µM)	4	MIC (Klebsiella pneumoniae [21]): 0.25 µg/mL; Selectivity Index (Klebsiella pneumoniae [22]): 4; MIC (Pseudomonas aeruginosa [23]): 4 µg/mL (≈ 6.78 µM); Selectivity Index (Pseudomonas aeruginosa [24]): 1; MIC (Pseudomonas aeruginosa [25]): 8 µg/mL; MIC (Pseudomonas aeruginosa [26]): 4 µg/mL; Selectivity Index (Pseudomonas aeruginosa [27]): 1; MIC (Pseudomonas aeruginosa [28]): 8 µg/mL (≈ 13.6 µM); MIC (Pseudomonas aeruginosa [29]): 4 µg/mL; Selectivity Index (Pseudomonas aeruginosa [30]): 2; MIC (Pseudomonas aeruginosa [31]): 8 µg/mL (≈ 13.6 µM); MIC (Pseudomonas aeruginosa [32]): 4 µg/mL; Selectivity Index (Pseudomonas aeruginosa [33]): 2
